MrgX1 PAM: allosterically activates human MrgX1 receptor signaling. Q96LB2. B-score at 10 µM. AID 588675. 0.63% of 310,000 active. MrgX1-HEK293, Fluo-4 calcium flux, FDSS; active compounds read high;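 active = plate-corrected calcium response at least 3 library SD above typical, normal starting fluorescence, not activating the receptor alone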;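 also: compound read alongside a low EC10 to EC30 dose of BAM8-22 agonist; peak minus trough fluorescence over baseline measured at the second addition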
Target sequence (Q96LB2 whole entry, looked up): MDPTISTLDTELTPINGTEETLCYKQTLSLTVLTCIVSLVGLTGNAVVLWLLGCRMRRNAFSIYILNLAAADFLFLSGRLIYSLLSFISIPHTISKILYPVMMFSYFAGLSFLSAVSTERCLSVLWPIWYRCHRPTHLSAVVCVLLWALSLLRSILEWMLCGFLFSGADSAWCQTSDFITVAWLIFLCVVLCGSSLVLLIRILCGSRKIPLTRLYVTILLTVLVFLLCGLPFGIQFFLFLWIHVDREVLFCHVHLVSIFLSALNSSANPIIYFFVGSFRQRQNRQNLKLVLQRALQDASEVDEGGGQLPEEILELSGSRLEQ
RGS4 inh: inhibitors of human RGS4 | B-score at 10 µM | HEK293 M3R/RGS4 inducible, Fluo-4 calcium flux; active compounds read high; triggered by carbachol at its EC20 | AID 463165 | P49798 | 0.45% of 310,000 active;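 active = B-score, a plate-corrected calcium signal, over three deviations above library mean, with baseline fluorescence within five deviations of library mean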;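 also: RGS4 expression induced by doxycycline in cells with stable M3 receptor; B-score is computed from the integrated fluorescence ratio over baseline after carbachol; higher B-score means a larger calcium signal and so more RGS4 inhibition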
Target sequence (P49798 whole entry, looked up): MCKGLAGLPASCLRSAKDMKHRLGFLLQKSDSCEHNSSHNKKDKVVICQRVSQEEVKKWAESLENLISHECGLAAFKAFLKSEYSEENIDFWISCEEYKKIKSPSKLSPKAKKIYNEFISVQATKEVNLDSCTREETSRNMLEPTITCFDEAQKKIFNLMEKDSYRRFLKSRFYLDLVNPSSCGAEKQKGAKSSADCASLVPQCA
MrgX1 agonist: agonists of human MrgX1 receptor | Q96LB2 | MrgX1-HEK293 cells, Fluo-4 calcium fluorescence, agonist mode; active compounds read high | B-score at 10 µM | 0.44% of 310,000 active;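 active = calcium response B-score plate-corrected fluorescence ratio at least 3 library SD, with starting fluorescence B-score inside 5 SD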
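Test system: HEK293 cells stably expressing human MrgX1 receptor; Input: fifteen thousand cells per well; Dosing: compound delivered in addition one of three; Schedule: overnight seeding, then 1 h dark dye loading; Technique: Fluo-4 NW calcium fluorescence; Measure: B-scored fluorescence response ratio; Controls: positive and negative controls per plate.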
RGS4 pot: potentiators or activators of RGS4; HEK293 M3R/inducible RGS4, carbachol calcium flux Fluo4; active compounds read low; B-score at 10 µM; 0.92% of 310,000 active; AID 463111;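 active = B-score of the integrated calcium signal more than 4 SD below the library mean, with starting fluorescence not abnormally high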;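 also: negative B-score means reduced calcium response which marks RGS4 activation or potentiation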
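System – HEK293 FlpIn-TREx cells, stable M3R, doxycycline-inducible RGS4 · Reagent – ECmax carbachol challenge · Times – compound preincubation 20 min at room temperature before agonist · Technique – Fluo4 fluorescence kinetic imaging of calcium · Measure – B score of integrated Fluo4 ratio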
MrgX1 antagonist: blocks BAM8-22 activation of human MrgX1 receptor | 1.3% of 310,000 active | Q96LB2 | AID 588676 | MRGX1-HEK293 calcium flux, Fluo-4, BAM8-22 antagonism; active compounds read low | B-score at 10 µM;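 active = calcium-response B-score plate-corrected more than 3 library SD below zero, starting fluorescence within 5 deviations, no agonist response on first addition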;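 also: peak minus trough fluorescence over baseline after final BAM8-22 challenge near maximal dose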
RGS4 activ val: RGS4 activation, validation assay; shares compounds with RGS4 pot; HEK293 M3R/RGS4 inducible, carbachol calcium flux Fluo4; AID 602282; 89% of 1,100 active; inhibition, % at 10 µM;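 active = inhibition above 3 SD of the buffer control wells, cut at about 41% in these data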;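 also: signal is the integrated peak-minus-minimum Fluo4 fluorescence over baseline ratio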
M3R Ca counter: counter-screen for RGS4 activators: effect in non-induced cells; shares compounds with RGS4 pot; HEK293 M3R non-induced RGS4, Fluo4 calcium flux; after carbachol challenge at its EC90; inhibition, % at 10 µM; 82% of 1,100 active; AID 602283;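 active = inhibition exceeding 3 SD of buffer-only control wells, cut at about 26% in these data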;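 also: percent drop in integrated peak-minus-baseline over baseline Fluo4 ratio after carbachol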
An asterisk follows results filed as active; i = inactive; / = no result shown. Hits are enriched below; roughly 3.5% of the tested compounds scored in any of these assays.

SMILES	MrgX1 PAM	RGS4 inh	MrgX1 agonist	RGS4 pot	MrgX1 antagonist	RGS4 activ val	M3R Ca counter
Clc1ccc(OCCCCCN2CCCC2)c(Br)c1	i	i	i	-8*	i	89*	84*
COc1ccc(C2C(C#N)=C(N)OC3=C2C(=O)CC(C)(C)C3)c([N+](=O)[O-])c1OC (stereo not drawn)	i	i	i	i	i	/	/
Oc1c(Cl)cc(Cl)cc1/C=N/Nc1ncc(Br)cn1	i	i	i	i	i	/	/
Cc1cccc(NS(=O)(=O)c2cc(C(=O)N3CCc4ccccc4C3)ccc2Cl)c1C	i	i	i	-8.1*	i	82*	30*
Cc1oc(C)c2c(=O)ccc3c(c12)OC(N)=C(C#N)C3c1ccccc1Cl (stereo not drawn)	i	i	i	i	i	/	/
O=C1C2CCCN2C(c2cccc(Br)c2)N1c1ccc(F)cc1 (stereo not drawn)	i	i	i	i	i	/	/
COc1ccc(-c2nc3ccccn3c2NCc2ccc3c(c2)OCO3)cc1	i	i	i	-8.6*	i	60*	0
COc1ccc(CCN2CC(C(=O)OCC(=O)Nc3c(C)nn(-c4ccccc4)c3C)CC2=O)cc1OC (stereo not drawn)	i	i	i	i	i	/	/
Cc1nc(S/C(=C/c2ccc(-c3ccc(C(=O)O)cc3)o2)C(=O)O)n[nH]1	i	i	i	i	i	/	/
C[n+]1c2n(c3ccccc31)N=C(c1cc(C(C)(C)C)c(O)c(C(C)(C)C)c1)CS2	i	i	i	-13*	-8.6*	94*	83*
O=C1c2ccccc2C(=O)C1c1ccc(O)cc1	i	i	i	i	i	/	/
COc1ccccc1CN=Cc1[nH]c2ccc(Br)c(Cl)c2c1O	i	i	i	i	i	/	/
COC(=O)c1ccc(-c2noc(CN3CCCCC3c3nccn3C)n2)cc1 (stereo not drawn)	i	i	i	-10*	i	91*	68*
CC(NC(=O)c1ccccc1)C(=O)N/N=C/c1ccco1 (stereo not drawn)	i	i	i	i	i	/	/
CC(=O)c1ccc(S(=O)(=O)NCCc2csc(-c3cccnc3)n2)cc1	i	i	i	i	i	/	/
CC1=CC(C)(C)N(C(=O)CNC2CCCCC2)c2cc(C)ccc21	i	i	i	-8.5*	i	94*	97*
COc1ccc(CCNC(=O)CCCN2C(=O)c3ccccc3C2=O)cc1	i	i	i	i	i	/	/
COc1ccccc1CN1CCC(CNS(=O)(=O)c2cc(-c3onc(C)c3C)ccc2OC)CC1	i	i	i	-8*	i	90*	65*
CN(C(=O)c1ccccc1OCc1ccc(Cl)cc1)c1ccccc1	i	i	i	-9.2*	i	92*	93*
CCn1ccnc1C(O)(c1ccccc1)c1ccccc1	i	i	i	i	i	/	/
CC1CCN(CCCCOc2ccccc2-c2ccccc2)CC1	i	i	i	-8.4*	i	72*	84*
CC(C)CN(C(=O)COC(=O)C1=COCCO1)c1c(N)n(Cc2ccccc2)c(=O)[nH]c1=O	i	i	i	i	i	/	/
Fc1ccc(-n2nnnc2-c2cnc(-c3cccs3)nc2C(F)(F)F)cc1	i	i	i	-9.7*	i	74*	44*
Cc1cc(NCc2ccccn2)n2ncc(-c3ccccc3)c2n1	i	i	i	-7.8*	i	90*	43*
CN(C)CCC(=O)N1c2ccccc2Sc2ccc(Cl)cc21	i	i	i	-14*	i	94*	98*
SMILES	MrgX1 PAM	RGS4 inh	MrgX1 agonist	RGS4 pot	MrgX1 antagonist	RGS4 activ val	M3R Ca counter
Cc1c(C(=O)OC(C)CCN(C)C)oc2ccccc12 (stereo not drawn)	i	i	i	-11*	i	93*	82*
Cc1ccc2c(c1)/C(=C/c1ccco1)C(=O)N2	i	i	i	i	i	/	/
O=C(Nc1ccc(N2CCN(c3ncccc3C(F)(F)F)CC2)nc1)c1cccs1	i	i	i	-7.8*	i	92*	96*
Cc1ccc(CN2C3CCCC2CC(NC(=O)c2ccc(F)cc2)C3)cc1 (stereo not drawn)	i	i	i	i	i	/	/
Cc1cc(S(=O)(=O)NCCC2=CCCCC2)ccc1Br	i	i	i	-9.6*	i	92*	83*
Cc1cccc2cc3cccc(C)c3nc12	i	i	i	i	i	/	/
Cc1cc(N2C(=O)C(O)=C(C(=O)c3cc4ccccc4o3)C2c2ccc(OC(C)C)cc2)no1 (stereo not drawn)	i	i	i	i	i	/	/
COc1ccccc1N1CCN(C(=O)CSc2nc3ccccc3nc2N2CCC(C)CC2)CC1	i	i	i	-7.7*	i	44*	0
COC(=O)CSc1nc(SCc2ccccc2Cl)nc2c1CCCC2	i	i	i	-8*	i	48*	84*
O=C(CN1C(=O)NC(Cc2ccccc2)C1=O)Nc1ccccc1OC(F)F (stereo not drawn)	i	i	i	i	i	/	/
OCCC1CN(Cc2ccc(-c3ccco3)cc2)CCN1Cc1ccsc1 (stereo not drawn)	i	i	i	-7.7*	i	74*	84*
Cc1ccc(Cl)cc1N1CCN(C(=O)CCCn2c(=O)c3cccn3c3cccnc32)CC1	i	i	i	-7.9*	i	84*	50*
CCOC(=O)c1c(C)[nH]c(C)c1C(=O)CSc1nc2ccccc2c(=O)n1-c1ccccc1C	i	i	i	i	i	/	/
CCOc1cccc(OCCCCN2CCCCC2)c1	i	i	i	-7.9*	i	80*	37*
CCOC(=O)Cn1c(-c2ccccc2)cc(SC)c(C#N)c1=O	i	i	i	-9.2*	i	90*	79*
CC(C)(C)OC(=O)NCC1CCC(C(=O)NC[C@H](CC(=O)O)c2ccc(Cl)cc2)CC1 (stereo partly drawn)	i	i	i	i	i	/	/
CCOc1ccc(-n2cc(-c3ccccc3)c3c(N4CCOCC4)ncnc32)cc1	i	i	i	-8.2*	i	62*	0
CC(=O)c1ccc(N2C(=O)C3C(C2=O)C(C(=O)c2ccc(Cl)cc2)N2CCCC32)cc1 (stereo not drawn)	/	i	/	i	/	/	/
Cc1nc(N2CCN(C(=O)c3ccco3)CC2)nc2c1C(=O)CCC2	i	i	i	i	i	/	/
Cc1nn(Cc2ccc(C(=O)Nc3ccc(C(=O)OC(C)C)cc3)o2)c(C)c1Cl	i	i	i	-9.6*	i	92*	79*
COc1ccccc1NC(=O)Nc1nc(CC(=O)N2CCN(c3ccc(F)cc3)CC2)cs1	i	i	i	-8.2*	i	56*	0

Source: PubChem BioAssay (Johns Hopkins Ion Channel Center)
